Assay results published in ChEMBL document CHEMBL4024779, “Novel Terminal Bipheny-Based Diapophytoene Desaturases (CrtN) Inhibitors as Anti-MRSA/VISR/LRSA Agents with Reduced hERG Activity” (J Med Chem, 2018).
Where a chain is given by its changes, count along the chain named. Active and inactive are the calls of the source. The rule behind the calls is not given here.

How the values were obtained:
Staphylococcus aureus [1] = experiment: In vivo anti-virulence activity against methicillin-resistant Staphylococcus aureus Mu50 infected in BALB/c mouse model assessed as reduction in bacterial load in heart at 0.4 mg bid for 3.5 days administered intraperitoneally 6 hrs post infection by serial dilution method; format: functional; set-up: scale not given: the % may be the effect or the level left
Method in brief: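 Mice (n=10 per group) infected retro-orbitally with S. aureus Mu50 (1.1 × 10^9 or 1.3 × 10^9 CFU) or NRS271 (2.3 × 10^8 CFU). Compound given i.p. b.i.d., either 6 h after infection for 3.5 d or 24 h before infection for 4.5 d. Mice killed after 4.5 d; log10 CFU per organ counted in kidneys and hearts. Two-tailed Mann−Whitney test.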

[2] = Half life in Sprague-Dawley rat at 10 mg/kg, ip administered as single dose by LC-MS/MS analysis; format: ADME, organism-based; details: in vivo
Cytochrome P450 2C9 = Cytochrome P450 2C9 (Homo sapiens, UniProt P11712); experiment: Inhibition of CYP2C9 in human liver microsomes using diclofenac as substrate upto 10 uM after 10 mins in presence of NADPH by LC-MS/MS analysis; format: ADME
Cytochrome P450 2C9, sequence (P11712 whole entry): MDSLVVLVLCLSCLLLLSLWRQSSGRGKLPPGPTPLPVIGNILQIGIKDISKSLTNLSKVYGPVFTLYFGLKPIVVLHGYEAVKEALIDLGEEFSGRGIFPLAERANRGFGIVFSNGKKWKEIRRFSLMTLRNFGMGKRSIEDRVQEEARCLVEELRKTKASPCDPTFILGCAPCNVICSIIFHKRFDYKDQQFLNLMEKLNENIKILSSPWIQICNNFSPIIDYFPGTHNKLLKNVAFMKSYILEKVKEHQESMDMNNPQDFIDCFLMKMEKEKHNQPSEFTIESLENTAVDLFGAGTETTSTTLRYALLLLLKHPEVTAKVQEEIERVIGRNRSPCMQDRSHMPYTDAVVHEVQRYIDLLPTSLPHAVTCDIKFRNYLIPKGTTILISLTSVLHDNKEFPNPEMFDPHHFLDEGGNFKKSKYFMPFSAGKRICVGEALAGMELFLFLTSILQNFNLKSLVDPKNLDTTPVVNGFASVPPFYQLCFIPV

[3] = biological target: T1, 4,4'-diapophytoene desaturase (4,4'-diaponeurosporene-forming) (Staphylococcus aureus (strain MW2)) (UniProt Q8NUQ6); details: Staphylococcus aureus subsp. aureus MW2; USA400; 1 uM
T1 sequence (whole entry): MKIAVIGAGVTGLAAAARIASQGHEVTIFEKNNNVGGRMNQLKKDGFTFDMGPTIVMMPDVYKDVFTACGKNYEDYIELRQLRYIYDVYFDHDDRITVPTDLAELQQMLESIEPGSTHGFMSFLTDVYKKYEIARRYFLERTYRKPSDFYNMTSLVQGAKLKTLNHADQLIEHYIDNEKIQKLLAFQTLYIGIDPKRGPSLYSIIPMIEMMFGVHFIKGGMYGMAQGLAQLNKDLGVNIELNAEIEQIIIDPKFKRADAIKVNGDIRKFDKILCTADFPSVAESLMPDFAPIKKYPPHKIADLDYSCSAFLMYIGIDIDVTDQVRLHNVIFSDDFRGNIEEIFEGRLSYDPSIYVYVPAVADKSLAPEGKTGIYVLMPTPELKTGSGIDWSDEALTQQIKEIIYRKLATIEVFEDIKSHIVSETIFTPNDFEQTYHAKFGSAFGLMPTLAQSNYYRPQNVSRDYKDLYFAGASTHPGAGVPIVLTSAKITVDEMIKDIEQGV

Cytochrome P450 2C19 = Cytochrome P450 2C19 (Homo sapiens, UniProt P33261); experiment: Inhibition of CYP2C19 in human liver microsomes using mephenytoin as substrate upto 10 uM after 45 mins in presence of NADPH by LC-MS/MS analysis; format: ADME
Cytochrome P450 2C19, sequence (P33261 whole entry): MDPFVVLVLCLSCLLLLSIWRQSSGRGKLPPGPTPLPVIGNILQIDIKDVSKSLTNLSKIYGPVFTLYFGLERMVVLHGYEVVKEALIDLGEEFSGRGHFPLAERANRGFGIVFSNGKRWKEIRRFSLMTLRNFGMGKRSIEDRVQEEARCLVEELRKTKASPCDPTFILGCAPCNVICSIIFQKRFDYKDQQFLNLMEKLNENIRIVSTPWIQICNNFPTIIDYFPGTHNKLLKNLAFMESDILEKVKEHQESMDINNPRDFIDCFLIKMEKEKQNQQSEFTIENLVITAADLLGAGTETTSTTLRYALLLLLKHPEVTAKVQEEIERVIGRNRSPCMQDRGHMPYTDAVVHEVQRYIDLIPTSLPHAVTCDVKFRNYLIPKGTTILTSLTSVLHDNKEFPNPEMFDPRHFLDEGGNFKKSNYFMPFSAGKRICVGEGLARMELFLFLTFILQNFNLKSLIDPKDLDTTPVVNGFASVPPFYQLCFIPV

Rattus norvegicus = experiment: Toxicity in Sprague-Dawley rat at 60 to 1000 mg/kg, po administered as single dose assessed as poisoning symptoms measured immediately post administration; format: organism-based; details: in vivo
Method in brief: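 Acute toxicity study: 30 rats randomly split into three groups and given a single oral dose (60, 250 or 1000 mg/kg) on day 1. Animals were watched for poisoning symptoms and mortality immediately after dosing and over a 2-week post-treatment period. Behaviour, water/food consumption and body weight were also tracked.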

Staphylococcus aureus [4] = experiment: In vivo anti-virulence activity against Staphylococcus aureus Newman in mouse lethal infection model assessed as host survival rate at 0.1 mg bid for 3.5 days administered intraperitoneally 6 hrs post infection and measured on day 4; format: functional
Method in brief: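 In a lethal sepsis model, mice (n=15) were challenged with 2 × 10^8 CFU S. aureus Newman. Animal survival was recorded daily through day 8.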

[5] = tested on: Trichophyton mentagrophytes; experiment: In vitro antifungal activity against Trichophyton mentagrophytes after 7 days by serial dilution method; format: functional; details: 168 h
[6] = Cmax in Sprague-Dawley rat at 10 mg/kg, ip administered as single dose by LC-MS/MS analysis; format: ADME, organism-based; set-up: dose 10 mg/kg, route intraperitoneal; details: in vivo
Staphylococcus aureus [7] = experiment: In vivo anti-virulence activity against Staphylococcus aureus Newman infected in BALB/c mouse model assessed as reduction in bacterial load in kidneys at 0.1 mg bid for 4.5 days administered intraperitoneally 24 hrs prior to infection by serial dilution method; format: functional, organism-based
Method in brief: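 Mice (n=10 per group) got 2.3 × 10^7 CFU S. aureus Newman by retro-orbital injection. Compound was given intraperitoneally b.i.d., either 24 h before infection (4.5 d) or 6 h after infection (3.5 d). Mice were sacrificed after 4.5 d and CFU counted in kidneys and hearts. Groups were compared by two-tailed Mann-Whitney test.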

[8] = Inhibition of CrtN in methicillin-resistant Staphylococcus aureus NRS271 assessed as reduction in staphyloxanthin levels after 48 hrs by spectrophotometric method-based pigment inhibition assay
[9] = AUC (0 to 24 hrs) in mouse at 2 mg/kg, iv administered as single dose by LC-MS/MS analysis; format: ADME, organism-based; set-up: dose 2 mg/kg, time < 24 hr, route intravenous; details: in vivo
Staphylococcus aureus [10] = experiment: In vivo anti-virulence activity against Staphylococcus aureus Mu50 infected in BALB/c mouse model assessed as reduction in bacterial load in kidney at 0.2 mg bid for 3.5 days administered orally 6 hrs post infection by serial dilution method relative to control; format: functional, organism-based
Method in brief: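 Mice were infected by retro-orbital injection with Mu50 (4.6 × 10^9 CFU) or NRS271 (3.5 × 10^8 CFU). Oral compound was given b.i.d. for 3.5 d, starting 6 h after infection. Log10 CFU was counted per kidney and per heart.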

Staphylococcus aureus [11] = experiment: Chemo-sensitization activity in non-pigmented Staphylococcus aureus Newman assessed as increase in H2O2-induced bacterial death by measuring survival rate at 1 uM pre-incubated for 24 hrs followed by H2O2 addition measured after 30 mins by serial dilution method (reference value: 33.3%); format: functional
Method in brief: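 S. aureus Newman was pre-incubated with 1 µM compound, with N-acetylcysteine as antioxidant control, or mock-treated. Cells were then exposed to 1.5% H2O2. Percent bacterial survival was compared with the mock-treated culture.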

[12] = biological target: T2, 4,4'-diapophytoene desaturase (4,4'-diaponeurosporene-forming) (Staphylococcus aureus (strain USA300), UniProt Q2FDU6); experiment: Inhibition of CrtN in methicillin-resistant Staphylococcus aureus LAC USA300 assessed as reduction in staphyloxanthin levels after 48 hrs by spectrophotometric method-based pigment inhibition assay
T2 sequence (Q2FDU6 whole entry): T1 sequence (whole entry) with Q500R

SMILES	Activity (Staphylococcus aureus [1]) [%]	half-life [2] [h]	IC50 (Cytochrome P450 2C9) [nM]	Survival [3] [%]	IC50 (Cytochrome P450 2C19) [nM]	Activity (Rattus norvegicus)	Survival (Staphylococcus aureus [4]) [%]	MIC80 [5] [µg/mL]	Cmax [6] [µg/mL]	Activity (Staphylococcus aureus [7])	IC50 [8] [nM]	AUC(0-t) at 24 h [9] [ng·h/mL]	Activity (Staphylococcus aureus [10])	survival at 1 µM (Staphylococcus aureus [11]) [%]	IC50 [12] [nM]	Activity (Staphylococcus aureus [11])
CN(C/C=C/c1ccc(-c2ccccc2)cc1)Cc1coc2ccccc12.Cl	>95	7.61	> 10000	1	> 10000	Non-Toxic	80	> 64	130	Active	5.6	1070	Active	3	1.9	
CN(C/C=C/c1ccc(-c2ccccc2)cc1)Cc1cccc2cc[nH]c12.Cl	>95							> 64		inactive	10.1				4	Active
